This is a sample that favours compounds with a hit; in the whole collection about 3.6% have one here.
Wnt bcat act – Wnt/beta-catenin pathway activators, primary screen, cell-based, plate reader, single point; Wnt/beta-catenin reporter cell assay, activator; activation, % at 9.35 µM; hit rate 1.2% among 300,000; in the data active means activation above about 30%, passing the limit was not always enough; inconclusive means no clear call, values can overlap the other calls;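 further: 0% = neutral control wells and 100% = positive control wells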
MITF TRPM1 HTS – activators of MITF-driven TRPM1 promoter reporter, primary screen, cell-based, SK-MEL-5, luciferase, single point | SK-MEL-5 TRPM1-promoter luciferase, 24 h; % of positive control, neutral wells = 0 | activation, % at 12.5 µM | hit rate 0.75% among 300,000;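 active means mean activation of at least 80% with every replicate also reaching 80%; inconclusive means mean reaches 80% but some replicate falls short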;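 further: 0% = neutral control wells and 100% = parthenolide positive control wells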
SR-BI DiI-HDL act – activators of SR-BI mediated DiI-HDL uptake, primary screen, ldlA[mSR-BI] CHO cells, DiI fluorescence | 3 h; 100 = double the neutral-control signal | activation, % at 12.5 µM | hit rate 0.096% among 320,000 | AID 504775, 2011;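 active means mean replicate activation of at least 60% and every replicate at or above 60%; inconclusive means mean or all-replicate condition met, but not both; inactive means mean below 60% and not all replicates reaching 60%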;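 further: 0% = median plate neutral-control signal and 100% = twice that signal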
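System: LDL receptor-deficient CHO ldlA cells overexpressing murine SR-BI | Timing: 3 h uptake period with compound, 37 °C | Medium: HEPES-buffered (25 mM, pH 7.4) F12 plus 0.5% BSA | Dosing: Single-point compound dose | Signal: Bottom-read fluorescence, 550/595 nm | Read-out: Retained DiI signal reflecting DiI-HDL uptake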
SR-BI DiI inh – inhibitors of SR-BI mediated HDL lipid uptake, primary screen, ldlA[mSR-BI] cells, fluorescence, single point; ldlA[mSR-BI] CHO cells, DiI-HDL uptake fluorescence, 3 h; inhibition, % at 12.5 µM; hit rate 0.96% among 320,000; AID 488896, 2010;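 active means mean replicate inhibition of at least 70% and a set share of replicates each scoring 70 or more; inconclusive means meets just one of the two criteria; inactive means fails both criteria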;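 further: 0% = median of neutral control wells and 100% = median of positive control wells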
Target sequence (Q61009 whole entry, looked up): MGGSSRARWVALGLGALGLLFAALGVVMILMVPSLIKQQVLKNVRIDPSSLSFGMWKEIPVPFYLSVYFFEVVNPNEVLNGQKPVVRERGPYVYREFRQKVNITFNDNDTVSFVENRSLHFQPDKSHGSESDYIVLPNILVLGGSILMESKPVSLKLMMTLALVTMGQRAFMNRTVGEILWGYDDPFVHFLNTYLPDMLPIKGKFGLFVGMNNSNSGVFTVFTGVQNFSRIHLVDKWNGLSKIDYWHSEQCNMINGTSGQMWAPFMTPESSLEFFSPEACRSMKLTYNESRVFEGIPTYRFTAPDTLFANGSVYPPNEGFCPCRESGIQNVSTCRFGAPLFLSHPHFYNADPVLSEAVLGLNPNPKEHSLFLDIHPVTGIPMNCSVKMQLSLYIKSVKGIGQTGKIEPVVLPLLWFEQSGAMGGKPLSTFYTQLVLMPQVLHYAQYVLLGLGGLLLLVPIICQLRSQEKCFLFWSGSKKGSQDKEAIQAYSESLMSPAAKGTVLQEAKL
HSF1 activator – HSF-1 activators, primary screen, NIH3T3-HGL cells, MG132 stress, luminescence, single point; NIH3T3-HGL HSF-1 luciferase reporter, 8 h; 100% = twice DMSO control signal; activation, % at 9 µM; hit rate 1.7% among 300,000;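 active means mean replicate activation of at least 50% with a set share of replicates each reaching 50%; inconclusive means only one of those two conditions met; inactive means mean below 50% and too few replicates reaching it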;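 further: 0% = median of the neutral control wells and 100% = twice that signal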
* = called active by the depositor; ? = inconclusive; / = not tested or not shown.

SMILES | Wnt bcat act | MITF TRPM1 HTS | SR-BI DiI-HDL act | SR-BI DiI inh | HSF1 activator
Cc1cccc(NC(=O)c2cc3ccccc3o2)c1 | 41.6* | 28.1 | -2.4 | 24.4 | 76.4*
CCNC(=O)C1(C)CCCN(CCOc2ccc(OC)cc2)C1 (configuration not stated) | -3.0 | / | / | / | /
S=c1[nH]nc(-c2cc(-c3ccccc3)n[nH]2)n1/N=C/C(Br)=C/c1ccccc1 | -9.7 | / | / | / | 104.1*
COc1cc(C)nc(NC(=S)N(C)C(=O)c2ccccc2)n1 | 46.5* | / | / | / | -1.7
COc1ccc2sc(NC(=O)CC(C)C)nc2c1 | 57.5* | ? | -13.1 | 13.1 | 37.5
O=C(/C=C/c1ccco1)Nc1nc(-c2ccccc2)cs1 | 36.6* | 53.7 | -6.5 | 6.5 | 58.2*
CC1Sc2ccc(S(=O)(=O)N3CCC(C(=O)NCC(C)c4ccccc4)CC3)cc2NC1=O (configuration not stated) | -3.1 | -3.8 | 132.7* | -132.7 | 1.1
COc1ccc2oc(=Nc3ccccc3)c(-c3nc4ccccc4[nH]3)cc2c1 | 43.9* | 12.5 | -8.1 | 8.1 | 45.0
CCOC(=O)c1cc(NC(=O)N(C)C2CCCCC2)c(C)nc1C | -0.3 | 11.1 | -73.7 | 73.7* | 3.7
CCN(CC)c1ccc(/C=C2/C(=O)N(c3ccc([N+](=O)[O-])cc3)N=C2N2CCOCC2)cc1 | / | / | / | / | 91.8*
CCc1ccccc1NC(=O)C1=CN2CCS(=O)(=O)N=C2C=C1 | -0.4 | -7.8 | 17.9 | -17.9 | /
Cc1cc(NC(=O)CC#N)n(-c2ccccc2)n1 | -0.9 | 13.9 | 21.9 | -21.9 | 17.5
CCN(CC)S(=O)(=O)c1ccc(O)c(NC(=O)COc2ccc(S(=O)(=O)N3CCOCC3)cc2)c1 | 43.7* | 5.0 | 23.4 | -23.4 | /
O=C(N/N=C/c1ccc(-c2cccc([N+](=O)[O-])c2)o1)c1ccc([N+](=O)[O-])cc1 | 0.3 | 1.1 | -81.7 | 81.7* | -6.2
CN(C)c1ccc(N(C)C)c(C(O)(c2ccccc2)c2ccccc2)c1 | -4.3 | / | / | / | /
Cc1cc(C)cc(OCC(=O)O/N=C(\N)c2ccccn2)c1 | / | 25.3 | -3.3 | 3.3 | 21.2
COc1ccc2c(CC(=O)N3CCc4ccccc43)coc2c1 | / | 111.2* | -14.5 | 14.5 | 103.8*
CNC(=S)N/N=C/c1cn(CCOc2cccc(OC)c2)c2ccccc12 | / | -7.4 | -79.7 | 79.7* | 35.1
CCOC(=O)c1c(NC(=S)N2CCCCC2)sc2c1CCN(C(=O)OCC)C2 | 1.7 | / | / | / | 121.1*
N#CC1=C(N)Oc2c(ccc3ccccc23)C1c1ccsc1 (configuration not stated) | -3.2 | / | -35.1 | 35.1 | 65.3*
CC(=O)c1ccc(NS(=O)(=O)c2cccc3cccnc23)cc1 | -0.4 | / | / | / | /
O=C(CCN1CCc2ccccc2C(c2ccccc2)C1)c1ccc2c(c1)OCCO2 (configuration not stated) | / | 19.0 | -7.6 | 7.6 | 87.5*
CC(=O)O[C@H]1C=C[C@@H](NC(=O)OC(C)(C)C)C1 | -0.1 | / | / | / | /
C/C(=N\O)c1ccc(Cl)c(Cl)c1 | / | / | / | / | -1.0
CCOC(=O)c1nn(-c2ccc(F)cc2)cc1O | 19.8 | 92.2* | 22.7 | -22.7 | 2.5
SMILES | Wnt bcat act | MITF TRPM1 HTS | SR-BI DiI-HDL act | SR-BI DiI inh | HSF1 activator
COC(=O)Cn1c2ccc(F)cc2c2nc(C)sc21 | -1.7 | -1.5 | 4.6 | -4.6 | 16.3
CC(=O)NC1C(OCc2ccccc2)OC(CO)C(OC(C)=O)C1OC(C)=O (configuration not stated) | 36.0* | -5.4 | 39.9 | -39.9 | 5.9
CC(=O)NC12CC3CC(C1)CC(C(=O)Nc1ccc(C)c(S(=O)(=O)N4CCCCCC4)c1)(C3)C2 | 1.7 | -14.9 | -43.7 | 43.7 | /
COc1ccc(-c2c(-c3cc(OC)cc(OC)c3)n(C)c3ccc(-c4cnc(OC)nc4)cc23)cc1 | -8.7 | 8.3 | -15.7 | 4.7 | /
Cc1[nH]c(C)c(C(=O)/C=C/c2ccc([N+](=O)[O-])cc2)c1C | -4.5 | 3.8 | -44.7 | 44.7 | 69.7*
CCCCCc1c(C)nc(Nc2ccc(F)cc2)[nH]c1=O | / | 2.5 | 0.1 | -0.1 | 12.7
COc1cccc(-c2nc(NC3CCCC3)c3ccccc3n2)c1O | -7.6 | -11.4 | -82.5 | 82.5* | 0.9
COCCCN1C(=O)C(CC(=O)NCc2cccs2)CC(C(=O)N(C(C)C)C(C)C)=C1C (configuration not stated) | -0.6 | / | / | / | /
CCOC(=O)c1sc(=NC(=O)c2ccc(OC)c(OC)c2)n(C)c1C | 12.5 | 68.1 | -64.7 | 64.7 | -9.3
COC(=O)c1ccc(CSc2ncnc3ccccc23)o1 | -2.0 | 2.2 | 0.8 | -0.8 | 31.0
COc1ccc(-c2c(-c3cc(OC)cc(OC)c3)n(C)c3ccc(-c4ccc5[nH]ccc5c4)cc23)cc1 | -7.8 | -5.0 | -75.5 | 75.5* | /
C[C@H](c1ccccc1)N1C[C@@H](COCc2ccccc2)Oc2cccc(Oc3ccc(F)cc3)c2S1(=O)=O | -3.7 | / | / | / | /
COC(=O)c1cccc(NC(=S)Nc2ccccc2Cl)c1 | 0.8 | 18.0 | -29.0 | 29.0 | 1.0
O=C(OCc1cn([C@H]2C[C@H](c3ccc(Cl)cc3)N(CC3CCCCC3)C[C@@H]2O)nn1)c1ccccc1 | -0.1 | / | / | / | /
Cc1ccccc1S(=O)(=O)NC(=O)C1(C)CCN1C(=O)Cc1cc(F)ccc1F (configuration not stated) | -0.7 | / | / | / | /
CCOc1ccc(/C=N/N2C(=O)C(CC(=O)Nc3ccc(F)cc3F)SC2=NC)cc1OC (configuration not stated) | -3.3 | -33.5 | -17.0 | 17.0 | 59.5*
Clc1cccc(Cc2c(C3CCCCC3)nc3c4ccccc4ccn23)c1 | -0.6 | / | / | / | /
O=C(NCc1ccccc1)c1cncc(Br)c1 | 2.5 | 5.5 | -2.1 | 2.1 | -0.8
CCCCCCC(=O)NC1CCCCN(C)C1=O (configuration not stated) | -1.6 | / | / | / | /
CCn1cnc2cc(NCc3ccc(Cl)cc3)ccc21 | 34.5* | 61.0 | 0.5 | -0.5 | 48.7
Cc1cccc(-c2nc(C#N)c(N3CCCCC3)o2)c1 | 15.2 | 71.7 | 6.3 | -6.3 | 20.6
COc1ccc(C2CC(c3ccccc3)=NN2C(=O)c2cccs2)cc1 (configuration not stated) | / | 33.2 | 10.5 | -10.5 | 70.6*
COc1ccc(NC(=O)N(C)C[C@H]2Oc3ccc(NC(=O)Nc4ccc5c(c4)OCO5)cc3C(=O)N([C@H](C)CO)C[C@@H]2C)cc1 | -0.6 | 5.8 | -23.3 | 23.3 | /
O=C1NC(c2ccc(O)cc2)Nc2ccccc21 (configuration not stated) | 8.6 | / | 31.4 | -31.4 | 17.8
COCCCNC(=O)/C(C#N)=C/c1ccc(F)cc1 | -0.3 | -10.6 | 24.8 | -24.8 | 68.5*
Cc1ccc(C)c(NC(=O)CN2C(=O)C3CC=CCC3C2=O)c1 (configuration not stated) | -1.8 | / | / | / | /
CC(C)=CCN1CCN(CCC2=C(C)CCCC2(C)C)CC1CCO (configuration not stated) | -8.1 | 14.4 | 15.4 | -15.4 | 0.3

Bioassay records deposited in PubChem BioAssay by Broad Institute.
